Results filed as inconclusive are left out.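 Rule for the calls, unless noted: active = viability increase at or above a cutoff of the median across tested compounds plus 3 SD (cut at about 8.5% in these data, passing the limit was not always enough); inconclusive = some gains above the cutoff, reason not given; inactive = the rest.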
Key:
[1] = S. cerevisiae growth inhibition in permissive medium (OD615), pilot counter-assay for S. cerevisiae lifespan shortening project, permissive growth control (AID 705;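 active = growth inhibition above 25% in both replicates, a cutoff set 3 SD above the mean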); details: OD615, 24 h, at 10 µM, hits give high values
Summary of the method: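 Test system: Saccharomyces cerevisiae strain carrying genetically modified DeaD replicative-lifespan system; buffer or medium: SC raffinose/galactose permissive medium; dosing: one dose 10 µM, DMSO 0.25% final; times: 24 h exposure, 30 °C; measured by: OD at 615 nm; read-out basis: growth inhibition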

[2] = S. cerevisiae growth inhibition in restrictive medium, OD615, pilot screen, restrictive growth control, yeast lifespan reduction project (AID 706;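 active = growth inhibition above a set limit, 3 SD over mean compound inhibition, in both replicates, cut at about 43% in these data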;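 note: modified DeaD lifespan yeast strain shifted to restrictive glucose medium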); details: OD615, 48 h, at 10 µM, hits give high values
Summary of the method: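 material = engineered S. cerevisiae DeaD strain | buffer or medium = glucose-based CSMM-D restrictive medium | dosing = one concentration, 10 µM final, 0.25% DMSO | schedule = 4 h pre-growth plus 48 h compound exposure, 30 °C | detection = OD615 absorbance reading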

[3] = doxorubicin toxicity protection in MRP-1 cells – H69AR cells, CellTiter-Glo, duplicate, MRP-1 activator project, pilot screen (AID 807); details: H69AR viability with doxorubicin, CellTiter-Glo luminescence; at 10 µM; hits give high values;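 note: compound pretreatment 18-22 h then 72 h combined with doxorubicin; 0% = doxorubicin alone and 100% = vehicle without doxorubicin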
[4] = viability of HCT116 without oncogenic beta-catenin – human colon tumor cells, pilot screen (AID 823;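 active = cell viability at or below a set limit in both duplicate runs, the limit being the all-compound median minus 4 SD, cut at about 23% in these data, passing the limit was not always enough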;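 note: 0% = wells killed by 20 µM Hyamine and 100% = untreated DMSO cell wells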); details: HCT116 beta-catenin knockout viability, CellTiter-Glo, 60 h; at 10 µM; hits give low values
[5] = viability of PTEN-null HCT116 cells – cell-based, HCT116 clonal line, CellTiter-Glo, pilot screen (AID 824;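 active = viability at or below 27.92% in each of two runs, the all-compound median minus 4 SD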;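 note: 0% = 20 µM Hyamine control and 100% = vehicle cell control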); details: HCT116 PTEN-deleted viability, 60 h, at 10 µM, hits give low values
[6] = RAM pathway blockade in budding yeast – dse1pr::URA3 reporter, 5-FOA selection, pilot screen (AID 869;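 active = inhibition over a set limit, the all-compound mean plus 3 SD, in both replicate runs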;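 note: 0% = DMSO wells with no growth and 100% = 10 µM 1-NA-PP1 with full growth; RAM network block rescues cells from 5-FOA so hits raise OD615 growth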); details: S. cerevisiae dse1pr::URA3 5-FOA growth, OD615, 2 d; at 10 µM; hits give high values; strain carries analog-sensitive mutant Cbk1 kinase
[7] = RAM signaling pathway blockade in yeast – S. cerevisiae, Pdr1DBD-CYC8 efflux-inhibited sensitized strain, primary screen (AID 1298;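 active = RAM network inhibition above 8.4% in each of two replicates, 3 SD over the compound average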;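 note: 0% = DMSO untreated cells without growth and 100% = 10 µM 1-NA-PP1 full growth; higher means more yeast growth rescued from 5-FOA killing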); details: S. cerevisiae cbk1-as DSE1-URA3 strain, 5-FOA growth OD615, 2 d; at 50 µM; hits give high values

N#CCCN(CCC#N)C(=O)c1ccc(Cl)cc1
inactive: growth inhibition [1] -2.15% | growth inhibition [2] -11.1% | viability increase [3] -1.59% | viability [4] 92.7% | viability [5] 93.2% | inhibition [6] 1.3% | RAM network inhibition [7] 3.78%

COc1ccc(C2C(C(=O)NCCN3CCOCC3)c3ccccc3C(=O)N2C)cc1OC (configuration not stated)
inactive: growth inhibition [1] -2.92% | growth inhibition [2] -2.97% | viability increase [3] -0.98% | viability [4] 91.5% | viability [5] 100% | inhibition [6] 1.24% | RAM network inhibition [7] 3.26%

CCOC(=O)C1CCCN(C(=O)C2CCN(c3nnc(-n4cccc4)s3)CC2)C1 (configuration not stated)
inactive: growth inhibition [1] 5.27% | growth inhibition [2] 2.6% | viability increase [3] -2.17% | viability [4] 98.5% | viability [5] 90.8% | inhibition [6] 1.1% | RAM network inhibition [7] 2.55%

CN(C)CCN(Cc1ccccc1)c1ccnc(N(C)C)c1C#N
inactive: growth inhibition [1] -13.2% | growth inhibition [2] -17.6% | viability increase [3] -4.22% | viability [4] 85.2% | viability [5] 89.5% | inhibition [6] 1.11% | RAM network inhibition [7] 2.08%

Cc1cc(=O)oc2cc3c(cc12)OCCN3
inactive: growth inhibition [1] 5.96% | growth inhibition [2] 2.04% | viability increase [3] -1.47% | viability [4] 93% | viability [5] 97.6% | inhibition [6] 2.65% | RAM network inhibition [7] 3.78%

Cc1onc(-c2ccccc2Cl)c1C(=O)OCN1C(=O)c2ccccc2C1=O
inactive: growth inhibition [1] -16.8% | growth inhibition [2] -12.5% | viability increase [3] -2.89% | viability [4] 90% | viability [5] 99% | inhibition [6] 0.93% | RAM network inhibition [7] 5.34%

CC(=O)c1ccc(OCC(O)CN2CCOCC2)cc1 (configuration not stated)
inactive: growth inhibition [1] -11.4% | growth inhibition [2] 10.1% | viability increase [3] 0.28% | viability [4] 103% | viability [5] 90.7% | inhibition [6] 2.42% | RAM network inhibition [7] 0.84%

CCCCOC(=O)Nc1ccc(N2CCOCC2)cc1
inactive: growth inhibition [1] -0.54% | growth inhibition [2] 2.39% | viability increase [3] -0.38% | viability [4] 98.2% | viability [5] 102% | inhibition [6] 1.28% | RAM network inhibition [7] 4.87%

CCOC(=O)COc1cc2c(C(=O)OCC)c(C)oc2cc1Br
inactive: growth inhibition [1] -10% | growth inhibition [2] -2.66% | viability increase [3] -2.07% | viability [4] 89.3% | viability [5] 89.8% | inhibition [6] 1.04% | RAM network inhibition [7] 12.8%

CC(C)c1nc(SCC(=O)Nc2ccc3c(c2)OCCO3)c2c(=O)n(C)c(=O)n(C)c2n1
inactive: growth inhibition [1] 0.9% | growth inhibition [2] 4.21% | viability increase [3] -2.28% | viability [4] 85.4% | viability [5] 84.4% | inhibition [6] 3.59% | RAM network inhibition [7] 5.72%

Fc1cc2nc(-c3ccncc3)[nH]c2cc1F
inactive: growth inhibition [1] -7.19% | growth inhibition [2] -19.1% | viability increase [3] -1.54% | viability [4] 109% | viability [5] 94.6% | inhibition [6] 0.625% | RAM network inhibition [7] 2.24%

Cc1sc(NC(=O)CCCC(=O)O)c(C#N)c1C
inactive: growth inhibition [1] -0.59% | growth inhibition [2] 16.8% | viability increase [3] -1.9% | viability [4] 99.4% | viability [5] 99% | inhibition [6] 1.27% | RAM network inhibition [7] 3.31%

Nn1c(SC/C=C/c2ccccc2)nnc1-c1ccccn1
inactive: growth inhibition [1] -5.81% | growth inhibition [2] -10% | viability increase [3] -0.88% | viability [4] 103% | viability [5] 95.1% | inhibition [6] -0.5% | RAM network inhibition [7] -2.02%

Cc1cccc(-c2nnc(-c3ccccc3)o2)c1
inactive: growth inhibition [1] -8.19% | growth inhibition [2] -3.2% | viability increase [3] -5.21% | viability [4] 78% | viability [5] 81.7% | inhibition [6] 1.5% | RAM network inhibition [7] 1.78%

CCN(CCNC(=O)Cn1cc2c(n1)CCCC2)c1ccccc1
inactive: growth inhibition [1] -4.85% | growth inhibition [2] -6.55% | viability increase [3] 0.42% | viability [4] 109% | viability [5] 93.5% | inhibition [6] 2.4% | RAM network inhibition [7] 0.1%

N#Cc1nc(-c2ccccc2Cl)oc1NCC1CCCO1 (configuration not stated)
inactive: growth inhibition [1] -2.88% | growth inhibition [2] 8.84% | viability increase [3] 0.31% | viability [4] 91.1% | viability [5] 86.8% | inhibition [6] 1.48% | RAM network inhibition [7] 1.33%

Reference: PubChem BioAssay
